Screening data: PubChem BioAssay, several laboratories
Hits are enriched below; roughly 2.2% of the tested compounds scored in any of these assays.
HNF4A DNA FP – change in binding of human HNF4A to DNA, primary screen, biochemical, fluorescence polarization, FITC-DNA; Hepatocyte nuclear factor 4-alpha (Homo sapiens), P41235; 1 h; activity change, % at 10 µM; 360,000 tested, 0.3% active; in the data active = activity change above about 30%, passing the limit was not always enough
Target sequence (P41235 whole entry, looked up): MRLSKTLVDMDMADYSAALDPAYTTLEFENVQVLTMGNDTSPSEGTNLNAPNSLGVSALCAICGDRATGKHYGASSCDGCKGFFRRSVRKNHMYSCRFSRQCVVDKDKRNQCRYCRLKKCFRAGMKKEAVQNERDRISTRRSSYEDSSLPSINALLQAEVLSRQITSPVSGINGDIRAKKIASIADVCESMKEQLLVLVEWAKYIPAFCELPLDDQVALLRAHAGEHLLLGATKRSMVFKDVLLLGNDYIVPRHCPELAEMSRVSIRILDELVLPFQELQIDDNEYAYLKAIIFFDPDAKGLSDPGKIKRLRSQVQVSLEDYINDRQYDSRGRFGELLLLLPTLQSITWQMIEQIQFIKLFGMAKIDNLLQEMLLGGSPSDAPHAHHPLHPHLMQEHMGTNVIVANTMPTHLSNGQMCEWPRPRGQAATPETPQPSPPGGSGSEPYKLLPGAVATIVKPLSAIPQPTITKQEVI
Myeloid diff MLP – induction of myeloid progenitor differentiation, primary screen, cell-based, flow cytometry, MLPCN library; 360,000 tested, 1% active; AID 624256, 2012; ER-HoxA9 myeloid progenitors, lysozyme-GFP differentiation; calls only at 10 µM;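 active = normalized GFP-positive differentiation at or above the plate's own cutoff, the solvent-only control mean plus 3 SD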;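 also: cells exposed to compound for four days before flow analysis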
CSN inh – inhibitors of CSN-mediated cullin deneddylation, primary screen, biochemical, fluorescence polarization, uHTS. COP9 signalosome complex subunit 5 (Homo sapiens), Q92905. 360,000 tested, 0.38% active. inhibition, % at 12.5 µM. Purified CSN, SCF-Nedd8-OG deneddylation. AID 651999, 2013;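 active = pattern-corrected inhibition above about 35%, with an unprinted fluorescence ratio check between 0.5 and 1.5, limit read from the data, passing the limit was not always enough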;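 also: 0% = enzyme with substrate and 100% = substrate without enzyme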
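Material: purified human Csn5 enzyme expressed in HEK293T cells / Medium: Tris buffer pH 7.5, NaCl, DTT, Tween-20, trehalose, ovalbumin / Compound dosing: 12.5 µM single point / Schedule: 90 min incubation of compound, enzyme and substrate at room temperature / Signal: fluorescence polarization of the substrate / Control set: no-enzyme wells high, enzyme-with-substrate wells low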
Granule exo inh – LAMP-1 surface exposure blockers, TALL-104 cells – cell-based, flow cytometry, MLPCN library, primary screen | TALL-104 LAMP-1 surface exposure; cells stimulated with thapsigargin and PMA | inhibition, % at 10 µM | 360,000 tested, 0.66% active | AID 651702, 2012;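 active = inhibition above about 55%, limit read from the data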
Exocytosis CP01 – inhibitors of lytic granule exocytosis, confirmation, TALL-104 cells, flow cytometry, Cherry Pick01; shares compounds with Granule exo inh; LAMP-1 externalization; stimulated with PMA plus thapsigargin; inhibition, % at 10 µM; 1,500 tested, 11% active; in the data active = inhibition above about 60%;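 also: 0% = stimulated vehicle wells and 100% = unstimulated wells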
* hit, by the source's call; i = inactive; ? = inconclusive; . = no result given; + = active, no number.

SMILES	HNF4A DNA FP	Myeloid diff MLP	CSN inh	Granule exo inh	Exocytosis CP01
CCCCCC/C=C/c1ccc(OC)c([C@H]2[C@H]3C=CC[C@@H](C)[C@@H]3C(=O)N2Cc2ccccc2)c1	-0.8	i	-0.7	66.7*	-3.0
Cc1ccc(N2C(=O)CC3(CCCC3)CC2=O)cc1	3.0	i	3.3	1.9	.
O=S(=O)(c1ccc(SCCO)nc1)N1CCOCC1	2.0	i	1.1	59.8*	-10.0
CCOC(=O)C1(CCOc2ccccc2)CCN(Cc2ccc3c(c2)OCCO3)CC1	-0.1	i	-5.0	82.7*	-3.1
CCc1ccc(CN(Cc2cccnc2)C(=O)/C=C/c2ccc(OC)cc2)cc1	60.3*	+	25.9	61.1*	-13.8
CCOC(=O)N1CCN(S(=O)(=O)c2ccc(C(=O)Nc3nc4ccccc4s3)cc2)CC1	-3.7	i	-0.8	100.1*	-10.2
CNC[C@H]1Oc2c(NS(=O)(=O)c3cccs3)cccc2C(=O)N([C@H](C)CO)C[C@@H]1C	-0.3	i	2.3	77.2*	-3.3
O=C(CSc1nccc2ccccc12)N1CCN(Cc2ccc3c(c2)OCO3)CC1	1.4	i	1.2	6.1	.
COc1ccc(NC(=O)c2cncn2-c2ccccc2)cc1	-5.3	i	-1.3	-3.7	.
CCCCCCn1c(COc2ccccc2F)nnc1SCC(=O)N1c2ccccc2NC(=O)C1(C)C	0.3	i	-0.1	75.0*	-8.7
CCN(CC)C(=O)COc1ccc(N(C)S(=O)(=O)c2ccc(NC(C)=O)cc2)cc1	0.2	i	0.8	-1.8	.
CCOC(=O)c1c(C)[nH]c(C(=O)NCCc2ccc(OC)c(OC)c2)c1C	0.1	i	1.8	0.2	.
Cc1cccc2nc3ccccc3cc12	-1.9	i	103.1	-7.1	.
Cc1c(C(=O)N(Cc2ccc(Cl)cc2)C2CCS(=O)(=O)C2)oc2ccccc12 (centres undefined)	-3.5	i	3.0	73.6*	-12.3
CNCc1ccccc1Sc1ccc(O)c(O)c1	-4.0	i	-2.4	81.5*	29.1
CC(NC(=O)CSc1nc2c(c(C(F)(F)F)n1)CCc1ccccc1-2)c1ccccc1 (centres undefined)	1.8	i	1.4	58.8*	-2.6
Cc1noc(C)c1NC(=O)Nc1ccc2c(c1)C(=O)N([C@H](C)CO)C[C@H](C)[C@@H](CN(C)S(=O)(=O)c1c(C)noc1C)O2	0.2	i	-0.8	0.1	.
Cc1ccc(-c2nnc(N3CCCCCC3)c3ccccc23)cc1	0.5	?	0.8	65.7*	-12.1
CCOC(=O)C1CCCN(Cc2ccc(OCc3ccccc3)c(OC)c2)C1 (centres undefined)	-4.3	i	-0.1	57.4*	-12.9
OC(COc1ccccc1)CN1CCN(C(c2ccccc2)c2ccccc2)CC1 (centres undefined)	-3.0	i	-1.0	18.3	.
O=C(COC(=O)Cc1c(F)cccc1Cl)NC(=O)Nc1ccccc1F	0.2	i	-9.8	-6.2	.
CCOC(=O)C1(CCOc2ccccc2)CCN(Cc2ccc(F)c(OC)c2)CC1	2.3	i	0.2	72.1*	-2.8
C(=C\c1nc(N2CCCCCC2)c2ccccc2n1)/c1ccccc1	1.1	i	2.8	58.2*	32.0
CCOC(=O)C1C(=O)NC(SC)=C(C#N)C1c1ccccc1F (centres undefined)	2.4	i	1.6	-0.3	.
CC(=O)Nc1cccc(NC(=O)CSc2nc(C3CC3)nc3ccccc23)c1	-1.1	i	0.8	9.0	.
SMILES	HNF4A DNA FP	Myeloid diff MLP	CSN inh	Granule exo inh	Exocytosis CP01
COC(=O)C1C(c2ccccc2)C(C(=O)OCc2ccco2)C1c1ccccc1 (centres undefined)	2.7	i	-4.5	69.4*	27.4
CC1=C(C(=O)N2CCCCCC2)CC(CC(=O)NCc2cccc3ccccc23)C(=O)N1CCC1=CCCCC1 (centres undefined)	-1.0	i	2.1	58.1*	-5.9
CCOC(=O)C1(Cc2ccccc2)CCCN(C2CCCC2)C1 (centres undefined)	8.5	i	1.8	58.8*	-4.4
COc1ccccc1/C=C/c1onc(C)c1S(=O)(=O)N1CCC(C(=O)NC2CCCCCC2)CC1	-0.3	i	-1.8	70.2*	-4.2
CCN(Cc1ccccc1OC)CC1CCCN(CCc2cccc(OC)c2)C1 (centres undefined)	2.5	i	0.1	63.0*	-10.7
Cc1ccc(N2CC(C(=O)NC3CC3)CC2=O)cc1Cl (centres undefined)	4.5	i	-2.0	-9.7	.
CCN1CCN(c2ccc(NC(=O)CCc3c(C)nc4c(-c5ccccc5)c(C)nn4c3C)cc2)CC1	4.1	i	5.2	56.1*	28.2
CC(C(=O)OCC(=O)NC1CCCCC1)N1C(=O)c2ccccc2C1=O (centres undefined)	-2.1	i	1.7	3.1	.
CN1CCN(C(=O)CN(C)S(=O)(=O)c2ccc(F)cc2)CC1	2.9	i	-2.3	-2.5	.
CN(C(=O)c1ccccc1-c1ccccc1C(=O)O)c1ccccc1	4.4	i	1.0	0.2	.
CCOc1ccc2nc(N(CCCN(C)C)C(=O)c3ccc(S(=O)(=O)N4CCc5ccccc5C4)cc3)sc2c1	-0.6	i	0.8	67.7*	83.5*
CCc1nc2ccc(C(=O)Nc3cc(-c4ccccc4)ccc3OC)cn2c1N(CC)CCN(C)C	-1.0	i	0.8	59.5*	47.7
O=[N+]([O-])c1cccc(S(=O)(=O)N2CN(c3ccc(Br)cc3)c3nc4ccccc4nc32)c1	-2.1	i	-1.4	-5.0	.
COC(=O)C1=C(C)N=C2SCCC(=O)N2C1c1cccs1 (centres undefined)	-3.0	i	-0.8	-1.4	.
c1ccc(N2CCN(CC3CCCCC3)CC2)cc1	2.2	i	2.8	-4.3	.
CC1(C)Cc2c(c(=S)nc(-c3ccccc3)n2CCO)CO1	4.3	i	3.9	-0.7	.
COC(=O)[C@H](Cc1c[nH]c2ccccc12)NC(=O)CCCc1c[nH]c2ccccc12	0.2	i	-0.4	74.2*	-11.9
CC(=O)OCCNc1cc(SCc2ccco2)c2nonc2c1[N+](=O)[O-]	-6.5	i	34.3	-1.6	.
CN(C)N1C(N)=C(C#N)C(c2cccc([N+](=O)[O-])c2)C2=C1CC(C)(C)CC2=O (centres undefined)	-6.6	i	6.1	-1.8	.
CCN(CC)c1ccc(/C=C2\CCC(/C=C(/C#N)C(=O)Nc3ccccc3F)=C2N2CCOCC2)cc1	8.8	i	12.3	-17.3	.
CCOC(=O)C1(C)CCCN(C(=O)c2snnc2C)C1 (centres undefined)	2.2	i	-0.6	-4.7	.
